# From PubChem
# SR-BI HDL uptake: inhibitors of mouse SR-BI mediated HDL lipid uptake; inhibition, % at 12.5 µM; Q61009; ldlA[mSR-BI] CHO cells, DiI-HDL uptake fluorescence, 3 h; 0.96% of 320,000 active;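 active = mean replicate inhibition of at least 70% and a set share of replicates each scoring 70 or more; inconclusive = meets just one of the two criteria; inactive = fails both criteria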;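 note: 0% = median of neutral control wells and 100% = median of positive control wells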
# Target sequence (Q61009 whole entry, looked up): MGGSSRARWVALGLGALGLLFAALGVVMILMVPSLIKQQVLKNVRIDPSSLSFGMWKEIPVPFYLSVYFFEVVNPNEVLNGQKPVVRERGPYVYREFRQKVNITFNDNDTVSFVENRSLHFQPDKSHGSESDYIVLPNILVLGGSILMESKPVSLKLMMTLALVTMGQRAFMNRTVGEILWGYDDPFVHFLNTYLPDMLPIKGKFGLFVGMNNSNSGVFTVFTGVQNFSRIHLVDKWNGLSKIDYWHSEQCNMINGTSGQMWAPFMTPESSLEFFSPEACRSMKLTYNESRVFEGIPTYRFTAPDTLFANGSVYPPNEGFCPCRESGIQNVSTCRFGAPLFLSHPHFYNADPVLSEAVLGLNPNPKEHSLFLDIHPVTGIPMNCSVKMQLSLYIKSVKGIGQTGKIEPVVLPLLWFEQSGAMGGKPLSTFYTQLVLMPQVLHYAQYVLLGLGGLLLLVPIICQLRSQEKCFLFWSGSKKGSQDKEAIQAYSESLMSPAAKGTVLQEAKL
# Vif inh: inhibitors of HIV Vif | HEK293T cells, Vif self-association by quenched fluorescence, imaging, 24 h | inhibition, % at 7.49 µM | 0.35% of 340,000 active; in the data active = inhibition above about 50%, passing the limit was not always enough; inconclusive = no clear call, values can overlap the other calls; inactive = below about 31%
# SR-BI DiI-HDL act: SR-BI HDL lipid transfer activation | CHO ldlA[mSR-BI] cells, DiI-HDL uptake fluorescence, 3 h; 100 = double the neutral-control signal | activation, % at 12.5 µM | 0.096% of 320,000 active;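 active = mean replicate activation of at least 60% and every replicate at or above 60%; inconclusive = mean or all-replicate condition met, but not both; inactive = mean below 60% and not all replicates reaching 60%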;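 note: 0% = median plate neutral-control signal and 100% = twice that signal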
#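 Material – SR-BI-overexpressing, LDLR-lacking CHO cells · Medium – BSA-supplemented, HEPES-buffered Ham's F12, pH 7.4 · Doses – single concentration · Times – compound with DiI-HDL co-incubation, 3 h at 37 °C · Measured by – bottom-read fluorescence, 550/595 nm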
# SMARCA2 activ: increases SMARCA2 function in MMTV reporter cells | MG213 cells, MMTV-luciferase reporter, dexamethasone, overnight | activation, % at 9.1 µM | 1% of 370,000 active; in the data active = activation above about 7.8%;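 note: 0% = vehicle wells and 100% = reference activator wells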
# TAG inh: inhibitors of triacylglycerol accumulation | H9c2 cells, Nile Red lipid (TAG) fluorescence; cells loaded with 200 µM oleic acid | inhibition, % at 12.5 µM | 0.66% of 230,000 active | AID 651582;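 active = pattern-corrected inhibition of lipid staining of at least 50% with the nuclear-stain viability signal not falling by more than 50%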;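 note: 0% = DMSO wells and 100% = triacsin C control wells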
# SMARCA2 act conf: SMARCA2 activation, confirmation screen; shares compounds with SMARCA2 activ; activation, % at 9.1 µM; MG213 cells, MMTV-luciferase with dexamethasone, luminescence, overnight; MG213 cells expressing E1A, Rb sequestered; DMSO wells 0%, reference activator 100%; AID 652260; 30% of 3,500 active;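 active = activation above its plate's cutoff, the mean activation of tested wells plus 3 SD, cut at about 7.9% in these data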
# GAL4-VP16 Luc: GAL4-VP16 reporter activation counter-screen. shares compounds with SMARCA2 activ. HEK293 GAL4-VP16 pG5luc reporter, luciferase luminescence; scaled: DMSO wells 0%, SAHA wells 100%. activation, % at 9.1 µM. 41% of 3,500 active;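 active = activation above the solvent-only control well mean plus 3 SD, averaged across control plates, cut at about 5.2% in these data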
# Numbers without * were called inactive; ? = inconclusive; / = no result shown. Most compounds without a hit are left out; they make up all but 2.5% or so of the library.
SMILES,SR-BI HDL uptake,Vif inh,SR-BI DiI-HDL act,SMARCA2 activ,TAG inh,SMARCA2 act conf,GAL4-VP16 Luc
O=C(/C=C1\SC(=O)NC1=O)Nc1ccc(F)cc1,4,-1,-4,8.4*,25,6,2
O=C(/C=C/c1c(Cl)cccc1Cl)NCCc1ccccc1,11,-4,-11,11*,/,3,5
Cc1ccc(OCc2nnc(SCC(=O)Nc3ccc(OCc4ccccc4)cc3)n2-c2ccc(Cl)cc2)cc1,/,/,/,-6,/,/,/
CCN1CC(c2ccccc2)C(c2ccc(Cl)cc2)=N1 (stereo not given),-1,-6,1,8.3*,/,2,-1
Cn1cnc2c(SCc3ccccc3)ncnc21,-5,11,5,9.7*,-9,6,5
COc1ccc(NC(=O)c2cccc(S(=O)(=O)N3CCc4ccccc43)c2)c(OC)c1,/,-2,/,-4,-11,/,/
N#C/C(=C/c1ccc(N2CCOCC2)o1)C(=O)Nc1ccccc1,34,/,-34,8.8*,-21,7,11*
COc1cccc(-n2c(CN3CCN(Cc4ccccc4)CC3)nc3ccc([N+](=O)[O-])cc3c2=O)c1,/,/,/,12*,/,5,1
Cc1cc(OCCN2CCOCC2)ccc1Cl,-13,-3,13,4,4,/,/
COC(=O)C1=C(C)N(Cc2ccc(Br)cc2)C(=S)NC1c1ccc(OC)cc1 (stereo not given),/,/,/,-3,/,/,/
Cc1cc(C)n2c(NC3CCCC3)c(-c3cc4ccccc4o3)nc2n1,/,/,/,8.6*,/,8.0*,6.7*
O=C1c2cccc(NCCCNCCO)c2C(=O)c2cccc(NCCCNCCO)c21,28,16,-28,28*,114,-13,1
CCN(CC)S(=O)(=O)c1cc(C(=O)OCC(=O)NC2CCCc3ccccc32)ccc1C (stereo not given),30,/,-30,11*,/,-3,-1
O=C(NCCNc1ccccc1[N+](=O)[O-])c1cc(F)c(F)cc1Cl,21,-4,-21,14*,-11,5,5.3*
COc1ccc2cc(C#N)c(SCC(=O)NNC(=O)Cc3ccccc3)nc2c1,14,-9,-14,9.1*,/,1,1
C/C(=N\NC(=O)c1ccc(Cl)cc1)c1cccs1,2,12,-2,8.4*,-3,20*,14*
COC(=O)C[C@@H]1CC[C@H]2[C@@H](COc3ccc(NC(=O)Nc4ccccc4C)cc3C(=O)N2C)O1,/,/,/,-1,/,/,/
CN(C)/C=N/c1ncc(C(=O)c2ccc(-c3ccccc3)cc2)s1,-5,-6,5,-3,-7,/,/
COc1ccc(-c2cc(C#N)nc(Cl)n2)cc1,/,10,/,21*,9,41*,2
CNc1ncn(-c2c(C)cccc2C)c(=O)n1,/,/,/,-5,/,/,/
COc1cc(C(=O)Nc2ccc3c(c2)nc(C)n3C)cc(OC)c1OC,10,8,-10,-1,45,/,/
O=C(CSc1nnc(-c2ccco2)o1)c1ccccc1Cl,14,-2,-14,9.3*,13,6,1
O=C(CSc1nc2ccc(NC(=O)CSc3nnnn3Cc3ccccc3)cc2s1)Nc1ccccc1,-5,24,5,-2,-8,/,/
COc1ccc(/C=N/NC(=O)CN(C2=NS(=O)(=O)c3ccccc32)c2ccccc2)cc1OC,13,1,-13,8.1*,-14,6,1
CC(=O)N=C(N)Sc1nc2ccccc2[nH]1,11,-2,-11,9.7*,18,6,9.2*
SMILES,SR-BI HDL uptake,Vif inh,SR-BI DiI-HDL act,SMARCA2 activ,TAG inh,SMARCA2 act conf,GAL4-VP16 Luc
Cc1ccc(NC(=S)NC(=O)CC2CC(C)(C)OC2=O)cc1 (stereo not given),-31,-12,31,1,/,/,/
O=C(NC1CCCCCC1)c1cc2ccccc2oc1=O,3,-2,-3,8.9*,/,6,12*
CNC[C@@H]1OCc2ccccc2-c2c(n(C)c3ccccc23)C(=O)N([C@@H](C)CO)C[C@@H]1C,/,/,/,-3,/,/,/
O=C(CC1CCCC1)Nc1ccc2c(c1)CCC2,-15,6,15,9.0*,0,13*,2
CCCSc1nnc(NC(=O)Nc2ccc(C)cc2)s1,6,-6,-6,8.0*,-8,0,1
CCc1ccc(NC(=O)C(=O)NCC2CCCO2)cc1 (stereo not given),-3,-4,3,11*,-11,4,16*
Brc1cccc(Nc2nc(-c3cccnc3)cs2)c1,24,-12,-24,8.6*,1,7,6.0*
CC(C)(C)c1ccc(C(=O)NCC(=O)NCc2ccccn2)cc1,-7,-4,7,8.4*,5,1,2
CC(C)n1nnnc1C1(C)CCSCC(=O)N1Cc1cccc(C(F)(F)F)c1 (stereo not given),/,/,/,-2,/,/,/
COc1ccc(C2/C=C\CN(S(=O)(=O)c3ccc(C)cc3)[C@H](Cc3ccccc3)C(=O)N2Cc2ccc(F)cc2)cc1 (stereo not given in full),16,2,-16,/,10,/,/
CCOc1ccc(NC(=O)CN2CCCN(c3ccc(OC)cc3)CC2)cc1,/,/,/,-3,/,/,/
CC(=O)c1cnc2nc(SCc3ccc(C)cc3)nn2c1C,-2,21,2,-1,-29,/,/
COc1cc(Nc2ccccn2)cc(C(=O)Nc2cccc(C(F)(F)F)c2)c1,56,-12,-56,-6,35,/,/
CS(=O)(=O)c1ccc(C(=O)OCc2nnc(-c3ccccc3)o2)cc1[N+](=O)[O-],11,6,-11,12*,25,-13,9.0*
CCCN1C(=O)c2ccccc2NC1c1ccc(Cl)c(Cl)c1 (stereo not given),-13,0,13,-1,/,/,/
Cc1cccc(NC(=O)NCC2CCN(c3ccc(S(=O)(=O)N4CCOCC4)cc3)CC2)c1,61,-6,-61,-2,/,/,/
COc1ccc(/C(N)=N/OC(=O)c2ccco2)cc1,-5,4,5,8.6*,9,7,13*
CCN(CC)CCCNc1nc2ccccc2c2[nH]c3ccc(OC)cc3c12,18,-24,-18,54*,130,-15,-1
CC(C)[C@H](NS(=O)(=O)c1ccc(F)cc1F)C(=O)N1CCC[C@H]1C(=O)NCc1ccccc1,/,/,/,-3,/,/,/
O=C(c1ccccc1)c1ccc2c(c1)OCCOCCOCCO2,-1,4,1,-4,0,/,/
CCC(C)[C@H](NC(=O)[C@H](Cc1ccccc1)NC(=O)OC(C)(C)C)C(=O)NCc1ccccc1Br (stereo not given in full),/,/,/,0,/,/,/
COc1ccccc1-c1nc(-c2ccncc2)no1,-2,-5,2,10*,/,9.8*,11*
COc1cccc(-c2cc(C(=O)NCc3ccco3)no2)c1,12,5,-12,8.4*,/,7,11*
O=S(=O)(c1ccccc1)N1CCCc2nc(-c3ccc(F)cc3)ccc21,/,/,/,-8,/,/,/
